Among the data in ChEMBL document CHEMBL1145915, “Molecular model of the alpha(IIb)beta(3) integrin” (J Med Chem, 2003) are IC50 values, retold here.

Molecules are shown by their SMILES.

As a reminder, the IC50 is the midpoint of a concentration-inhibition curve. Low values mean greater potency, high ones weaker potency.

Experiment [1] addresses Integrin alpha-V/beta-3 (Homo sapiens, UniProt P05106+P06756). The experiment in a line: Inhibition of binding to human Vitronectin receptor (integrin alphaV-beta3). The class given is protein-complex assay. A digest of the protocol:
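Scintillation proximity binding assay with lyophilized wheat germ agglutinin SPA beads. Receptor was αvβ3 integrin purified from HEK 293 cells overexpressing human recombinant αvβ3. Tracer was a 125I-labeled ligand, and test compounds were scored by displacement of its binding.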

Experiment [2] concerns the target Integrin alpha-IIb/beta-3 (Homo sapiens, UniProt P05106+P08514). Description: Inhibition of human alphaIIb-beta3 integrin in platelet aggregation assay.

Sequence of Integrin alpha-V/beta-3 (P05106 27-788 limits assumed): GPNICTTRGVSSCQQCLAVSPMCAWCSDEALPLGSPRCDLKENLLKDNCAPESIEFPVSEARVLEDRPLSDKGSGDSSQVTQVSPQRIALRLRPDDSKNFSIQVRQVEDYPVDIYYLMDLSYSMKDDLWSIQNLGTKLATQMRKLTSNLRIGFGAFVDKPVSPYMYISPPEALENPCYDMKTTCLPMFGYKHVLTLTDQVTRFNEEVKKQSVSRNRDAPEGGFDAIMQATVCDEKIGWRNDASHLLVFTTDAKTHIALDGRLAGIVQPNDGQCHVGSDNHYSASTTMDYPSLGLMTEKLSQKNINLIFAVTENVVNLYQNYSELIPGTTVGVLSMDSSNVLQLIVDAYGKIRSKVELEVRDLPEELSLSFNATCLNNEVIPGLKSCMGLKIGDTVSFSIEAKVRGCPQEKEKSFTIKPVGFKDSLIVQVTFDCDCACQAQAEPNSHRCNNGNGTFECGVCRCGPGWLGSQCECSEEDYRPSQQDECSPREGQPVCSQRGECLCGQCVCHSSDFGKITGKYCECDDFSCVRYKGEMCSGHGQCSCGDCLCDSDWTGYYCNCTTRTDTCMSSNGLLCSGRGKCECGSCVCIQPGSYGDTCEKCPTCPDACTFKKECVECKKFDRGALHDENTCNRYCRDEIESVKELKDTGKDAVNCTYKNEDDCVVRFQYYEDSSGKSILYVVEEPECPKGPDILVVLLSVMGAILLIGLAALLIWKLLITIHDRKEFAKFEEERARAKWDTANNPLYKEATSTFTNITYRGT
Sequence of Integrin alpha-V/beta-3 (P06756 31-889 limits assumed): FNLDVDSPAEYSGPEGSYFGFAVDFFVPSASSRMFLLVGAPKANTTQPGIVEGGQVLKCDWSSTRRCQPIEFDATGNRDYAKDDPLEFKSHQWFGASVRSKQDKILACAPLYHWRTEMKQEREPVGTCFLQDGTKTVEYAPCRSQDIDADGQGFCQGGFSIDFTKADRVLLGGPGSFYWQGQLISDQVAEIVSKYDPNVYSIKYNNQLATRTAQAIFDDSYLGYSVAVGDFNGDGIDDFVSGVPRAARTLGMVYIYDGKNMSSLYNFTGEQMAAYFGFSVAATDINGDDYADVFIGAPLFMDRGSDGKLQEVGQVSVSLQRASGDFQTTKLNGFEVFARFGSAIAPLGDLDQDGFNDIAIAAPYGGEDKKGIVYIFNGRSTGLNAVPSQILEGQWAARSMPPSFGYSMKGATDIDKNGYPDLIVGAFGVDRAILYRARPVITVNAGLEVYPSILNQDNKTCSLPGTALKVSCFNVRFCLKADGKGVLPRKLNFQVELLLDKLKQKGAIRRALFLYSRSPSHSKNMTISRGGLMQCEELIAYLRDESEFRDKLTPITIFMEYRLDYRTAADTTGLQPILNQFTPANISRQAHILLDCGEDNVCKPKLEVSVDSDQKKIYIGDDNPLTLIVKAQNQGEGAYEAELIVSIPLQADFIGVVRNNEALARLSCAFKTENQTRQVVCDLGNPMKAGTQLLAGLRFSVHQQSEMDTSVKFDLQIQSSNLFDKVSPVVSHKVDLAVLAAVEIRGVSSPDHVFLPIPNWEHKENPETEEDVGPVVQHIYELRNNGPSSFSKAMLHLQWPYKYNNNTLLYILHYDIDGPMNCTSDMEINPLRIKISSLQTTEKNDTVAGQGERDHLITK
Sequence of Integrin alpha-V/beta-3 (P06756 891-1048 limits assumed): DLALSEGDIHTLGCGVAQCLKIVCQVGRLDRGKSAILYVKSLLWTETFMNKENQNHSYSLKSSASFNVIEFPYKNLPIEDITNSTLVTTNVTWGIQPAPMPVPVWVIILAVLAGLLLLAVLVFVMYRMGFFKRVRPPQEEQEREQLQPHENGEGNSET
Sequence of Integrin alpha-IIb/beta-3 (P05106 27-788 limits assumed): as the sequence (P05106 27-788 limits assumed) above
Sequence of Integrin alpha-IIb/beta-3 (P08514 32-887 limits assumed): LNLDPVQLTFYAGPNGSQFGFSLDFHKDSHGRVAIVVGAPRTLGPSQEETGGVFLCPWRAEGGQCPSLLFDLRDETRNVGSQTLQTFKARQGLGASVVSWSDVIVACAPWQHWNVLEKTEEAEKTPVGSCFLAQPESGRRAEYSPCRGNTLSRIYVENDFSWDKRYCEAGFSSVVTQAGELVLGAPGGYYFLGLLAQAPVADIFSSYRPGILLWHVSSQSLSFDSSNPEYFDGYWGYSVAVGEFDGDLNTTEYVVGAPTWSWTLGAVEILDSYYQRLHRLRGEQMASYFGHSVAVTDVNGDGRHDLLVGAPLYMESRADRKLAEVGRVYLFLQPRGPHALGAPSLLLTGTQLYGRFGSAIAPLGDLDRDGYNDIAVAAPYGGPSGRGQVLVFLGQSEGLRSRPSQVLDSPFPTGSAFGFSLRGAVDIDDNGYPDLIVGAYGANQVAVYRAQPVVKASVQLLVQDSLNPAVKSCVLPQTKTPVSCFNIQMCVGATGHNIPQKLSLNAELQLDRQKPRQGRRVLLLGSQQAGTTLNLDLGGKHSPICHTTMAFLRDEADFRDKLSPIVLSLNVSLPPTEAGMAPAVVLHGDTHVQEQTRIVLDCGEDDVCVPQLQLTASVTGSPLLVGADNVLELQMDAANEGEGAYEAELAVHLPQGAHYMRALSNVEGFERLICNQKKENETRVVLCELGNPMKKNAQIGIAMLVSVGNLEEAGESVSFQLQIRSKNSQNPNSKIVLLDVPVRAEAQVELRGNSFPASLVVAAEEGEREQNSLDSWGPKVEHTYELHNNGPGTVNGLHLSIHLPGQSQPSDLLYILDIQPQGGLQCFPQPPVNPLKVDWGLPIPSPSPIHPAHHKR
Sequence of Integrin alpha-IIb/beta-3 (P08514 891-1039 limits assumed): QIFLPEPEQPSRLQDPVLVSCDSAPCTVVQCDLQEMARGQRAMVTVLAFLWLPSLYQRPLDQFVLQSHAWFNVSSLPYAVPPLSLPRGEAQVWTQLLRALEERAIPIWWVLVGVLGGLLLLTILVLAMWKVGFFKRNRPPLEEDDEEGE

In experiment [1], `Nc1cccc(CCc2ccc(C(=O)NC[C@H](NS(=O)(=O)c3ccccc3)C(=O)O)cc2)n1` gave an IC50 of 0.08 nM. The same measure, in the same setting: the result for `O=C(O)CC(NC(=O)CCCCc1ccc2c(n1)NCCC2)c1cncnc1` (stereo not drawn) reads 3.3 nM; that for `N=C(N)NCCC[C@H](N)C(=O)NCC(=O)N[C@@H](CC(=O)O)C(=O)O`, greater than 10000 nM; that for `O=C(NC[C@H](NS(=O)(=O)c1ccccc1)C(=O)O)c1ccc(N2CCNCC2)cc1`, greater than 1000 nM. In the case of `CC1(C)[C@@H]2CC[C@@]1(CS(=O)(=O)N[C@@H](CNC(=O)c1ccc(CCc3ccc4c(n3)NCCC4)cc1)C(=O)O)C(=O)C2`, the IC50 in experiment [1] turned out to be 0.11 nM. Regarding `O=C(NC[C@H](NS(=O)(=O)c1ccccc1)C(=O)O)c1ccc(OCCC2CCNCC2)cc1`, the IC50 in experiment [2] was 10 nM; in experiment [1], greater than 1000 nM. As to `CCCCS(=O)(=O)N[C@@H](Cc1ccc(OCCCCC2CCNCC2)cc1)C(=O)O` [TIROFIBAN], the IC50 in experiment [1] is greater than 1000 nM.
